Measured values published in ChEMBL document CHEMBL5357047, “The development of thymol-isatin hybrids as broad-spectrum antibacterial agents with potent anti-MRSA activity” (RSC Med Chem, 2024).
≈ marks a conversion by molar mass, not a printed value.

Legend:
[1] = target: T1, 4,4'-diapophytoene synthase (Staphylococcus aureus, UniProt A9JQL9); assay: Inhibition of Staphylococcus aureus CrtM
T1 sequence (A9JQL9 whole entry): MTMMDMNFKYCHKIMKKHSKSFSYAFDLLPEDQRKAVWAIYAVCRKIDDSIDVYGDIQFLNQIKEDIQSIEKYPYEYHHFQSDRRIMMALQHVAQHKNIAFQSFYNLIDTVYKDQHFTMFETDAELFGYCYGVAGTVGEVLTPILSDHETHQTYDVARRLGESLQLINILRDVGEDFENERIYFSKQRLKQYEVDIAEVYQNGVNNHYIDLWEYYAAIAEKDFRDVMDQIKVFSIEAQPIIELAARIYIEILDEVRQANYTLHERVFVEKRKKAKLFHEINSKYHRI

Klebsiella pneumoniae [2] = assay: Antibacterial activity against Klebsiella pneumoniae MTCC 109 assessed as inhibition of bacterial growth at 50 uM measured after 48 hrs by agar well diffusion method; assay type: functional; conditions: read-out: IZ
Staphylococcus aureus [3] = assay: Bactericidal activity against Methicillin-resistant Staphylococcus aureus ATCC 33591 assessed as inhibition of bacterial growth measured after 48 hrs by agar plate method; assay type: functional
Summary of the method: (§1)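 MBC: aliquots from microdilution wells without colour change subcultured on drug-free Mueller Hinton agar, 48 h at 37 °C aerobically. MBC is the lowest concentration with no visible growth. Triplicate.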

[4] = Selectivity index, ratio of IC50 for cytotoxicity against mouse L929 cells to MIC for antibacterial activity against clinically isolated Methicillin-resistant Staphylococcus aureus; assay type: toxicity, cell-based; conditions: read-out: Selectivity Index
Escherichia coli [5] = assay: Antibacterial activity against clinically isolated Escherichia coli RBRJ005 assessed as inhibition of bacterial growth at 50 uM measured after 48 hrs by agar well diffusion method; assay type: functional; conditions: read-out: IZ
Staphylococcus aureus [6] = assay: Antibacterial activity against Methicillin-resistant Staphylococcus aureus ATCC 33591 assessed as inhibition of bacterial growth measured after 48 hrs by broth microdilution method; assay type: functional
Staphylococcus aureus [7] = assay: Antibacterial activity against Staphylococcus aureus MTCC 740 assessed as inhibition of bacterial growth measured after 48 hrs by broth microdilution method; assay type: functional
Klebsiella pneumoniae [8] = assay: Antibacterial activity against clinically isolated Klebsiella pneumoniae RBRJ019 assessed as inhibition of bacterial growth at 50 uM measured after 48 hrs by agar well diffusion method; assay type: functional; conditions: read-out: IZ
Staphylococcus aureus [9] = assay: Antibacterial activity against clinically isolated Methicillin-resistant Staphylococcus aureus assessed as inhibition of bacterial growth measured after 48 hrs by broth microdilution method; assay type: functional
Staphylococcus aureus [10] = assay: Antibacterial activity against Staphylococcus aureus MTCC 740 assessed as inhibition of bacterial growth at 50 uM measured after 48 hrs by agar well diffusion method; assay type: functional; conditions: read-out: IZ
Staphylococcus aureus [11] = assay: Antibacterial activity against Methicillin-resistant Staphylococcus aureus ATCC 33591 assessed as inhibition of bacterial growth at 50 uM measured after 48 hrs by agar well diffusion method; assay type: functional; conditions: read-out: IZ
Summary of the method: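 Agar well diffusion on Mueller Hinton agar seeded with bacteria at 0.5 McFarland. […] Incubated 48 h at 37 °C aerobically; zone of inhibition diameter (mm) measured. Triplicate.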

Enterococcus faecalis [12] = assay: Antibacterial activity against Enterococcus faecalis MTCC 439 assessed as inhibition of bacterial growth at 50 uM measured after 48 hrs by agar well diffusion method; assay type: functional; conditions: read-out: IZ
[13] = Cytotoxicity against mouse L929 cells assessed as reduction in cell viability measured after 72 hrs by MTT assay; assay type: toxicity, cell-based
Summary of the method: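 L929 cells (ATCC) grown in DMEM with 10% FBS and penicillin/streptomycin at 37 °C, 5% CO2; seeded at 5 × 10^3 cells per well and exposed to serial dilutions for 72 h, paclitaxel as positive control. MTT (5 mg mL−1), formazan dissolved in DMSO, absorbance at 490 nm; viability relative to control after blank subtraction; IC50 in μM.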

[14] = tested on: Staphylococcus epidermidis; assay: Antibacterial activity against Staphylococcus epidermidis MTCC 435 assessed as inhibition of bacterial growth at 50 uM measured after 48 hrs by agar well diffusion method; assay type: functional; conditions: read-out: IZ
Klebsiella pneumoniae [15] = assay: Antibacterial activity against clinically isolated Klebsiella pneumoniae RBRJ024 assessed as inhibition of bacterial growth at 50 uM measured after 48 hrs by agar well diffusion method; assay type: functional; conditions: read-out: IZ
Staphylococcus aureus [16] = assay: Antibacterial activity against clinically isolated Methicillin-resistant Staphylococcus aureus assessed as inhibition of bacterial growth at 50 uM measured after 48 hrs by agar well diffusion method; assay type: functional; conditions: read-out: IZ
Staphylococcus aureus [17] = assay: Bactericidal activity against Staphylococcus aureus MTCC 740 assessed as inhibition of bacterial growth measured after 48 hrs by agar plate method; assay type: functional; summary of the method: as §1
Enterococcus faecalis [18] = assay: Antibacterial activity against clinically isolated Enterococcus faecalis RBRJ015 assessed as inhibition of bacterial growth at 50 uM measured after 48 hrs by agar well diffusion method; assay type: functional; conditions: read-out: IZ
Staphylococcus aureus [19] = assay: Bactericidal activity against clinically isolated Staphylococcus aureus RBRJ010 assessed as inhibition of bacterial growth measured after 48 hrs by agar plate method; assay type: functional
Summary of the method: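 MBC: 10 μL from wells showing no INT colour change after broth microdilution subcultured on drug-free Mueller Hinton agar, 48 h at 37 °C aerobically; lowest concentration with no visible growth taken as MBC (μM). Triplicate.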

Enterobacter cloacae = assay: Antibacterial activity against clinically isolated Enterobacter cloacae RBRJ017 assessed as inhibition of bacterial growth at 50 uM measured after 48 hrs by agar well diffusion method; assay type: functional; conditions: read-out: IZ
Pseudomonas aeruginosa = assay: Antibacterial activity against Pseudomonas aeruginosa MTCC 424 assessed as inhibition of bacterial growth at 50 uM measured after 48 hrs by agar well diffusion method; assay type: functional; conditions: read-out: IZ
Escherichia coli [20] = assay: Antibacterial activity against Escherichia coli MTCC 119 assessed as inhibition of bacterial growth at 50 uM measured after 48 hrs by agar well diffusion method; assay type: functional; conditions: read-out: IZ
Escherichia coli [21] = assay: Antibacterial activity against clinically isolated Escherichia coli RBRJ013 assessed as inhibition of bacterial growth at 50 uM measured after 48 hrs by agar well diffusion method; assay type: functional; conditions: read-out: IZ
Staphylococcus aureus [22] = assay: Antibacterial activity against clinically isolated Staphylococcus aureus RBRJ010 assessed as inhibition of bacterial growth measured after 48 hrs by broth microdilution method; assay type: functional
Acinetobacter baumannii = assay: Antibacterial activity against clinically isolated Acinetobacter baumannii RBRJ027 assessed as inhibition of bacterial growth at 50 uM measured after 48 hrs by agar well diffusion method; assay type: functional; conditions: read-out: IZ
Staphylococcus aureus [23] = assay: Antibacterial activity against clinically isolated Staphylococcus aureus RBRJ010 assessed as inhibition of bacterial growth at 50 uM measured after 48 hrs by agar well diffusion method; assay type: functional; conditions: read-out: IZ
Staphylococcus aureus [24] = assay: Bactericidal activity against clinically isolated Methicillin-resistant Staphylococcus aureus assessed as inhibition of bacterial growth measured after 48 hrs by agar plate method; assay type: functional

| SMILES | zone of inhibition at 50 µM (Klebsiella pneumoniae [2]) [mm] | MBC (Staphylococcus aureus [3]) [µM] | zone of inhibition at 50 µM (Escherichia coli [5]) [mm] | MIC (Staphylococcus aureus [6]) [µM] | MIC (Staphylococcus aureus [7]) [µM] | zone of inhibition at 50 µM (Klebsiella pneumoniae [8]) [mm] | MIC (Staphylococcus aureus [9]) [µM] | zone of inhibition at 50 µM (Staphylococcus aureus [10]) [mm] | zone of inhibition at 50 µM (Staphylococcus aureus [11]) [mm] | zone of inhibition at 50 µM (Enterococcus faecalis [12]) [mm] | zone of inhibition at 50 µM [14] [mm] | zone of inhibition at 50 µM (Klebsiella pneumoniae [15]) [mm] | zone of inhibition at 50 µM (Staphylococcus aureus [16]) [mm] | zone of inhibition at 50 µM (Enterococcus faecalis [18]) [mm] | zone of inhibition at 50 µM (Enterobacter cloacae) [mm] | zone of inhibition at 50 µM (Pseudomonas aeruginosa) [mm] | zone of inhibition at 50 µM (Escherichia coli [20]) [mm] | zone of inhibition at 50 µM (Escherichia coli [21]) [mm] | zone of inhibition at 50 µM (Acinetobacter baumannii) [mm] | zone of inhibition at 50 µM (Staphylococcus aureus [23]) [mm] | other results |
| --- | --- | --- | --- | --- | --- | --- | --- | --- | --- | --- | --- | --- | --- | --- | --- | --- | --- | --- | --- | --- | --- |
| O=P(O)(O)C(CCCc1ccc(-c2ccccc2)cc1)P(=O)(O)O |  |  |  |  |  |  |  |  |  |  |  |  |  |  |  |  |  |  |  |  | Ki [1]: 0.0002 µM |
| Cc1ccc(C(C)C)c(OCc2cn(CCCN3C(=O)C(=O)c4cc(Cl)ccc43)nn2)c1 | 14.3 | 125 (≈ 56.6 µg/mL) | 15.2 | 62.5 (≈ 28.3 µg/mL) | 15.6 (≈ 7.07 µg/mL) | 15.1 | 31.2 (≈ 14.1 µg/mL) | 22.1 | 20.5 | 14.2 | 18.2 | 14.8 | 21.3 | 14.1 | 15.7 | 13.3 | 14.2 | 15.5 | 13.2 | 21.2 | selectivity ratio [4]: 4; IC50 at 72 h [13]: 125 µM; MBC (Staphylococcus aureus [17]): 31.2 µM (≈ 14.1 µg/mL); MBC (Staphylococcus aureus [19]): 31.2 µM (≈ 14.1 µg/mL); MIC (Staphylococcus aureus [22]): 15.6 µM (≈ 7.07 µg/mL); MBC (Staphylococcus aureus [24]): 62.5 µM (≈ 28.3 µg/mL) |
| Cc1ccc(C(C)C)c(OCc2cn(CCCN3C(=O)C(=O)c4cc(I)ccc43)nn2)c1 | 12.3 | 125 (≈ 68 µg/mL) | 12.3 | 62.5 (≈ 34 µg/mL) | 31.2 (≈ 17 µg/mL) | 11.3 | 62.5 (≈ 34 µg/mL) | 20.2 | 20.5 | 11.7 | 14.2 | 12.7 | 20.2 | 11.1 | 13.7 | 11.6 | 13.2 | 11.2 | 11.5 | 19 | MBC (Staphylococcus aureus [17]): 125 µM (≈ 68 µg/mL); MBC (Staphylococcus aureus [24]): 125 µM (≈ 68 µg/mL) |
| COc1ccc2c(c1)C(=O)C(=O)N2CCn1cc(COc2cc(C)ccc2C(C)C)nn1 | 15.3 |  | 11.5 |  |  | 14.6 |  | 16.2 | 15.5 | 15.5 | 16.4 | 14.9 | 15.3 | 11.3 | 13.2 | 11.5 | 16.2 | 11.1 | 11.4 | 20.3 | MBC (Staphylococcus aureus [19]): 125 µM (≈ 54.3 µg/mL); MIC (Staphylococcus aureus [22]): 62.5 µM (≈ 27.2 µg/mL) |
| Cc1ccc(C(C)C)c(OCc2cn(CCCN3C(=O)C(=O)c4cc(F)ccc43)nn2)c1 | 15.2 | 125 (≈ 54.6 µg/mL) | 16.2 | 62.5 (≈ 27.3 µg/mL) | 7.8 (≈ 3.4 µg/mL) | 15.4 | 15.6 (≈ 6.81 µg/mL) | 24.1 | 20.3 | 16.4 | 16.2 | 14.3 | 22.2 | 15.3 | 15.3 | 16 | 15.2 | 16.2 | 14.7 | 23.2 | selectivity ratio [4]: 2; IC50 at 72 h [13]: 31.2 µM; MBC (Staphylococcus aureus [17]): 15.6 µM (≈ 6.81 µg/mL); MBC (Staphylococcus aureus [19]): 15.6 µM (≈ 6.81 µg/mL); MIC (Staphylococcus aureus [22]): 7.8 µM (≈ 3.4 µg/mL); MBC (Staphylococcus aureus [24]): 31.2 µM (≈ 13.6 µg/mL) |
| COc1ccc2c(c1)C(=O)C(=O)N2CCCn1cc(COc2cc(C)ccc2C(C)C)nn1 | 17.3 | 15.6 (≈ 7 µg/mL) | 17.2 | 7.8 (≈ 3.5 µg/mL) | 62.5 (≈ 28 µg/mL) | 18.1 | 3.9 (≈ 1.75 µg/mL) | 25.3 | 25.3 | 12.6 | 15.7 | 17.6 | 25.1 | 11.3 | 13.5 | 16.4 | 16.5 | 15.4 | 12.3 | 23.3 | MBC (Staphylococcus aureus [17]): 125 µM (≈ 56.1 µg/mL); MBC (Staphylococcus aureus [19]): 31.2 µM (≈ 14 µg/mL); MIC (Staphylococcus aureus [22]): 15.6 µM (≈ 7 µg/mL); MBC (Staphylococcus aureus [24]): 7.8 µM (≈ 3.5 µg/mL) |
